In ChEMBL document CHEMBL5096209, “Structure-Activity Studies of 3,9-Diazaspiro[5.5]undecane-Based γ-Aminobutyric Acid Type A Receptor Antagonists with Immunomodulatory Effect” (J Med Chem, 2021):

Columns and labels:
[1] = target: T1, Gamma-aminobutyric acid receptor subunit alpha-1/beta-2/delta (Homo sapiens, UniProt O14764+P14867+P47870); assay: Antagonist activity at human alpha1beta2delta GABAA receptor expressed in HEK293 Flp-In cells by FMP assay; assay type: cell-based, Flp-In-293
T1 sequence (P14867 whole entry): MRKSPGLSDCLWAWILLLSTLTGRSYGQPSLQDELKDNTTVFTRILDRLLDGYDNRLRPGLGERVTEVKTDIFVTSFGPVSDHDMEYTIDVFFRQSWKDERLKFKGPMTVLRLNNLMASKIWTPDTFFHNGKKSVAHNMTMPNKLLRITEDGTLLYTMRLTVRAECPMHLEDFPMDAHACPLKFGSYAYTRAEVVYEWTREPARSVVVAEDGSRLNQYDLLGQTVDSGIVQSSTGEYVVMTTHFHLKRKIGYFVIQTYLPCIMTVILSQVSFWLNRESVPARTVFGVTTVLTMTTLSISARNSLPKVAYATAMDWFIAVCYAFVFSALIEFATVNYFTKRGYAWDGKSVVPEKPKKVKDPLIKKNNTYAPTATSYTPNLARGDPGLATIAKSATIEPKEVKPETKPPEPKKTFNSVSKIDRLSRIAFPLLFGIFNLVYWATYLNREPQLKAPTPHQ
T1 sequence (P47870 whole entry): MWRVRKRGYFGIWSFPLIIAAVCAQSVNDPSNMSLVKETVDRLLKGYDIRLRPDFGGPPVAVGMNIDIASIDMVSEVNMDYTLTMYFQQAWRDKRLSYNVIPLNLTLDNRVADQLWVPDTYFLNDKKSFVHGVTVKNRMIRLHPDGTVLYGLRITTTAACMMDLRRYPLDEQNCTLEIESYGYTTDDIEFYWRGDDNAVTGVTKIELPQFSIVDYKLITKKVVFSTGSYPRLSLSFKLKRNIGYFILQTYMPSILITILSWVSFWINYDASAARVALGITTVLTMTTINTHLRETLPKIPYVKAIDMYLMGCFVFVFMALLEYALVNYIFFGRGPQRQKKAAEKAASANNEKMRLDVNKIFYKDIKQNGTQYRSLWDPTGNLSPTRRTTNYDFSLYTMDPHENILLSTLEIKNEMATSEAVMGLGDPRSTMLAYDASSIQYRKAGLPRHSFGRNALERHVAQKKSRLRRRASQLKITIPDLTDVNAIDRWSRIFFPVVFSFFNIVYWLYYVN
T1 sequence (O14764 whole entry): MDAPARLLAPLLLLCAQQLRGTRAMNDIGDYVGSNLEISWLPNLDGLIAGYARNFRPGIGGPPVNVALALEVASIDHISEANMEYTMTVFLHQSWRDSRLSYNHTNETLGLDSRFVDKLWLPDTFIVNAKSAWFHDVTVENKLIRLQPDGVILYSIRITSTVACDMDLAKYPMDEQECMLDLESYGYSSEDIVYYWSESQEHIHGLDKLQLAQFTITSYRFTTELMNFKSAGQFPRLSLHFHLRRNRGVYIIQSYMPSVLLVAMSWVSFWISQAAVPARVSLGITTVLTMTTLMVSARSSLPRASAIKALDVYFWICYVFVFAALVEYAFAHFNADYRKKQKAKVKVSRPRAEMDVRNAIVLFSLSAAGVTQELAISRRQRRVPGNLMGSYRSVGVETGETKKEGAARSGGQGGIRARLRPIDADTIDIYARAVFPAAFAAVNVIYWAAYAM
How it was run: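 HEK293 Flp-In cells stably expressing human δ subunit, transiently transfected with human α and β subunits (1:1) to form αβδ receptors. Read-out is the FLIPR membrane potential dye ΔRFU, baseline to peak/plateau, with GABA EC80 as agonist. Four-parameter fit of concentration–inhibition curves gives IC50, from at least three independent experiments.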

[2] = target: T2, GABA A receptor alpha-2/beta-2/gamma-2 (Homo sapiens, UniProt P18507+P47869+P47870); assay: Antagonist activity at human alpha2beta2gamma2 GABAA receptor expressed in HEK293 cells by FMP assay; assay type: cell-based
T2 sequence (P47870 whole entry): T1 sequence (P47870 whole entry)
T2 sequence (P18507 whole entry): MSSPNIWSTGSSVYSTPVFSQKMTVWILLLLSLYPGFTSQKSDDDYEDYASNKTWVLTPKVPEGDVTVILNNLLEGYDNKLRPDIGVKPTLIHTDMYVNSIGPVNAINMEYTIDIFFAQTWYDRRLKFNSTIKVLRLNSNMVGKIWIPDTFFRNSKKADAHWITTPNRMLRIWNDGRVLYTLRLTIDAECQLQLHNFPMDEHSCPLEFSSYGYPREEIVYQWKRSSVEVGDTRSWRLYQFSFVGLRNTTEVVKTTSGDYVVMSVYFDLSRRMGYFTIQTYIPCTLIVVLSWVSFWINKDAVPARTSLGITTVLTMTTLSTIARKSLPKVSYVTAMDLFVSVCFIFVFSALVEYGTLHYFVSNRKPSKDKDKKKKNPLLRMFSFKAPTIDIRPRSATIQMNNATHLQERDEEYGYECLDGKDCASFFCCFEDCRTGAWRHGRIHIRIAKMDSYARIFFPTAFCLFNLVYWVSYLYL
T2 sequence (P47869 whole entry): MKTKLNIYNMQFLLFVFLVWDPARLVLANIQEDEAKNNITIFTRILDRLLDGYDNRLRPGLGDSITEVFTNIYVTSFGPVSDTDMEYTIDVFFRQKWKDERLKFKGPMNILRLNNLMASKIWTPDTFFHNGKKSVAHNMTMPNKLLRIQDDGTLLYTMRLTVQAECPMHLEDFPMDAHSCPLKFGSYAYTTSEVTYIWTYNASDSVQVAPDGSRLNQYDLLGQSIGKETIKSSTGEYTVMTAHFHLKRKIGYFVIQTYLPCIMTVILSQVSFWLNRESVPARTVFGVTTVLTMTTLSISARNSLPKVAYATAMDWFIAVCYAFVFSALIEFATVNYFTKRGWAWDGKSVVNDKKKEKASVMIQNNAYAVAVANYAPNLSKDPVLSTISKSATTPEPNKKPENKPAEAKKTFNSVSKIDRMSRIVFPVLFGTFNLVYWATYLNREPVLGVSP
How it was run: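 Human αβγ2 receptors in HEK293 cells: α1β2γ2 stably expressed, other αβγ2 subtypes transiently transfected into HEK293 Flp-In background cells (α:β:γ 1:1:2). FLIPR membrane potential assay with ΔRFU baseline to peak/plateau and GABA EC80 as agonist. IC50 from a four-parameter fit, at least three independent experiments.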

| IC50 [1] [µM] | IC50 ([1]; read-out: pIC50 (converted)) [µM] | IC50 [2] [µM] | IC50 ([2]; read-out: pIC50 (converted)) [µM] | Compound |
| --- | --- | --- | --- | --- |
| 4.95 | 4.9 | 7.56 | 7.41 | Cc1cccc(C(=O)N2CCC3(CCNCC3)CC2)c1 |
| 13.2 | 13.2 | 25.3 | 25.1 | Cc1ccc(C(=O)N2CCC3(CCNCC3)CC2)cc1 |
